Data taken from ChEMBL document CHEMBL4725247, “Cytosolic delivery of peptidic STAT3 SH2 domain inhibitors” (Bioorg Med Chem, 2020).
The source made the active and inactive calls. The calls are words filed in the database; no cut-off is given here. Where a SMILES comes first, the peptide text is derived from it. Bridges are numbered along the chain shown (N, C = ends). Roman numbers before positions name the chains, in order. [ ]: non-standard residue; d: D form. F2Pmp = N[C@@H](Cc1ccc(C(F)(F)P(=O)(O)O)cc1)C(=O)O; pY = N[C@@H](Cc1ccc(OP(=O)(O)O)cc1)C(=O)O; 2Nal = N[C@@H](Cc1ccc2ccccc2c1)C(=O)O; βAla = NCCC(=O)O

How the values were obtained:
[1] = target: Signal transducer and activator of transcription 3 (Homo sapiens) (UniProt P40763); test: Inhibition of OSM-stimulated STAT3 activity in human U3A cell at 25 uM pretreated for 24 hrs followed by OSM stimulation and measured after 6 hrs by bright Glo-luciferase reporter gene assay
Outline: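 STAT3-luc U3A fibrosarcoma reporter cells seeded at 10⁴ cells/well overnight. Pretreated with peptide or vehicle (10 or 25 μM) for 24 h at 37 °C in DMEM + 10% FBS, then stimulated 6 h with OSM 10 ng/mL. Luciferase read by Bright-Glo luminescence. Controls: OSM alone and unstimulated cells.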

[2] = tested on: MDA-MB-468; test: Cytotoxicity against human MDA-MB-468 cells assessed as cell viability at 25 uM measured after 72 hrs by Celltiter-Glo assay; type: functional, cell-based
Outline: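 MDA-MB-468 breast cancer cells seeded at 3 × 10³ cells/well overnight, then given peptide or vehicle (10 or 25 μM) and kept at 37 °C for 72 h. Viability read by CellTiter-Glo luminescence.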

[3] = Stability in human HeLa cell lysate assessed as compound remaining at 150 uM measured after 24 hrs by reverse-phase HPLC assay; type: ADME, subcellular; conditions: read-out: Stabilty
Outline: (§1)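 Clarified lysate made from HeLa cells lysed on ice for 15 min in 50 mM Tris, 250 mM NaCl, 0.5% IGEPAL CA-630, pH 8.0. Peptide added at 150 μM and held at 37 °C. Peak area normalized to time zero.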

[4] = Stability of the compound in DMEM with 10% FBS (fetal bovine serum) at 150 uM measured at 24 hrs by reverse-phase HPLC assay
[5] = Stability in human HeLa cell lysate assessed as compound remaining at 150 uM measured after 1 hr by reverse-phase HPLC assay; type: ADME, subcellular; conditions: read-out: Stabilty; outline: as §1

Signal transducer and activator of transcription 3 (Homo sapiens), sequence (P40763 whole entry): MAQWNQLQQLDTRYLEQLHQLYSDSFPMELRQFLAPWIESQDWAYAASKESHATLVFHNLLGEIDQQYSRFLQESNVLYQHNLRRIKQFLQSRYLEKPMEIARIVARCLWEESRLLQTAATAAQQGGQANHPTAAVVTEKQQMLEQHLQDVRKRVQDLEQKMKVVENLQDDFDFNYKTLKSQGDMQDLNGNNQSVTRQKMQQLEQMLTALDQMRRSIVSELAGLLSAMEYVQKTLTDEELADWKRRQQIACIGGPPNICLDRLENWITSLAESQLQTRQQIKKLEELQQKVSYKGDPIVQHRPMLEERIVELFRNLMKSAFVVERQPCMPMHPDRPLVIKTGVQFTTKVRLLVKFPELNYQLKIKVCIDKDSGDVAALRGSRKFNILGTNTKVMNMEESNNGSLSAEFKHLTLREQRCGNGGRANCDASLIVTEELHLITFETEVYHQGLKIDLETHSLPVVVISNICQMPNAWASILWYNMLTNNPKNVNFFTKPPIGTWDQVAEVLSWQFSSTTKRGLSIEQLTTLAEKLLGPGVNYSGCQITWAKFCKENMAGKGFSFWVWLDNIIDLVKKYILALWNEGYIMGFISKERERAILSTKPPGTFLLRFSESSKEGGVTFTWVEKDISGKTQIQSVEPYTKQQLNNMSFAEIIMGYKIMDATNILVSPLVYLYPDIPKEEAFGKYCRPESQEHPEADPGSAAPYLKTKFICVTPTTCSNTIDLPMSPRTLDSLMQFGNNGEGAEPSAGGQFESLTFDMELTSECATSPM

Row | SMILES | inhibition [1] | Activity [2] | remaining at 24 h, 150 µM [3] [%] | Stabilty [4] | remaining at 1 h, 150 µM [5] [%]
1 | CC(C)C[C@H](NC(=O)[C@H](Cc1ccc(C(F)(F)P(=O)(O)O)cc1)NC(=O)CNC(=O)CCNC(=O)CCNC(=O)CC[C@@H]1NC(=O)[C@@H](CCCNC(=N)N)NC(=O)[C@H](CCCNC(=N)N)NC(=O)[C@@H](CCCNC(=N)N)NC(=O)[C@H](CCCNC(=N)N)NC(=O)[C@H](Cc2ccc3ccccc3c2)NC(=O)[C@@H](Cc2ccccc2)NC(=O)[C@H](Cc2ccccc2)NC1=O)C(=O)N1CCC[C@H]1C(=O)N(C)[C@@H](CCC(N)=O)C(=O)N[C@H](C(=O)N[C@H](C(N)=O)C(C)C)[C@@H](C)O | inactive | inactive | 100 |  | 
2 | CC(C)C[C@H](NC(=O)[C@H](Cc1ccc(C(F)(F)P(=O)(O)O)cc1)NC(=O)CNC(=O)CCNC(=O)CCNC(=O)CC[C@@H]1NC(=O)[C@@H](CCCNC(=N)N)NC(=O)[C@H](CCCNC(=N)N)NC(=O)[C@@H](CCCNC(=N)N)NC(=O)[C@H](CCCNC(=N)N)NC(=O)[C@H](Cc2ccc3ccccc3c2)NC(=O)[C@@H](Cc2ccccc2)NC(=O)[C@H](Cc2ccccc2)NC1=O)C(=O)N1CCC[C@H]1C(=O)N[C@@H](CCC(N)=O)C(=O)N[C@H](C(=O)N[C@H](C(N)=O)C(C)C)[C@@H](C)O (I: cyclo(F[dF][2Nal]R[dR]R[dR]E) / II: [βAla][βAla]G[F2Pmp]LPQTV-NH2; amide I:8-II:N) | inactive |  |  | Stable | 
3 | CC(C)C[C@H](NC(=O)[C@H](Cc1ccc(OP(=O)(O)O)cc1)NC(=O)CNC(=O)CCNC(=O)CCNC(=O)CC[C@@H]1NC(=O)[C@@H](CCCNC(=N)N)NC(=O)[C@H](CCCNC(=N)N)NC(=O)[C@@H](CCCNC(=N)N)NC(=O)[C@H](CCCNC(=N)N)NC(=O)[C@H](Cc2ccc3ccccc3c2)NC(=O)[C@@H](Cc2ccccc2)NC(=O)[C@H](Cc2ccccc2)NC1=O)C(=O)N1CCC[C@H]1C(=O)N[C@@H](CCC(N)=O)C(=O)N[C@H](C(=O)N[C@H](C(N)=O)C(C)C)[C@@H](C)O (I: cyclo([2Nal]R[dR]R[dR]EF[dF]) / II: [βAla][βAla]G[pY]LPQTV-NH2; amide I:6-II:N) | inactive |  |  | Unstable | < 20
